Laboratory results published in ChEMBL document CHEMBL1122805, “Structure-activity relationships of sparsomycin and its analogues. Octylsparsomycin: the first analogue more active than sparsomycin” (1984).
Converted amounts (≈) assume the structure as drawn. The source made the active and inactive calls. No cut-off for these calls is given here.

Tested on: L1210
Assay: In vitro cytostatic activity and inhibition of leukemia L1210 cells. The dose causing 50% of inhibition of colony formation (ID50) relative to untreated control cells
Assay type: functional
Details: Mus musculus, read-out: ID50 (the source's name)
Summary of the method: (§1)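 Mouse leukemia L1210 cells taken from suspension culture; 100 cells plated per dish in soft agar medium (Dulbecco's with 20% horse serum, 2-mercaptoethanol, L-asparagine, DEAE-dextran, 0.3% agar) containing compound at several concentrations. Continuous exposure 8 days, 37 °C, 10% CO2, humidified. Colonies counted; ID50 from dose-effect curves versus untreated controls. Highest dose tested 100 μg/mL.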

Row | Compound | IC50 [µg/mL]
1 | CSC[S@+]([O-])C[C@H](CO)NC(=O)/C=C/c1c(C)[nH]c(=O)[nH]c1=O | 0.15 (≈ 0.415 µM)
2 | CSC[S@@+]([O-])C[C@H](CO)NC(=O)/C=C/c1c(C)[nH]c(=O)[nH]c1=O | 2.1 (≈ 5.81 µM)

The remaining lines, values ahead:

Row | IC50 [µg/mL] | Compound
3 | 0.05 (≈ 0.109 µM) | CCCCCCCCSC[S+]([O-])C[C@H](CO)NC(=O)/C=C/c1c(C)nc(O)nc1O (some centres undefined)
4 | 66 (≈ 183 µM) | Cc1nc(O)nc(O)c1/C=C/C(=O)N[C@@H](CO)CSC[S+](C)[O-] (some centres undefined)
5 | 4.4 (≈ 12.7 µM) | CSCSC[C@H](CO)NC(=O)/C=C/c1c(C)nc(O)nc1O

Tested on: L1210
Assay: In vitro cytostatic activity and inhibition of leukemia L1210 cells. The dose causing 50% of inhibition of colony formation (ID50) relative to untreated control cells; NA-Not Active
Assay type: functional, cell-based
Details: Mus musculus
Summary of the method: as §1

Row | Compound | ID50
6 | CSC[S@+]([O-])C[C@@H](CO)NC(=O)/C=C/c1c(C)nc(O)nc1O | inactive
7 | CSCSC[C@@H](CO)NC(=O)/C=C/c1c(C)nc(O)nc1O | inactive
8 | CSC[S@@+]([O-])C[C@@H](CO)NC(=O)/C=C/c1c(C)[nH]c(=O)[nH]c1=O | inactive
9 | Cc1nc(O)nc(O)c1/C=C/C(=O)N[C@H](CO)CSC[S+](C)[O-] (some centres undefined) | inactive
